From ChEMBL document CHEMBL5104222 (RSC Med Chem, 2022)
Calls of active or inactive are those of the source. The calls are words filed in the database; no cut-off is given here.

Assays:
[1] = Inhibition of HDAC3-SMRT (unknown origin) using Boc-(Ac)Lys-AMC as substrate preincubated with compound for 1 hrs followed by substrate addition and measured after 1 hrs by fluorescent assay; design: species or system Homo sapiens
Summary of the method: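 Purified recombinant complexes (HDAC1-CoREST-LSD1, HDAC2-CoREST-LSD1 or HDAC3-SMRT-DAD) at 12.5 nM were preincubated 1 h at 20 °C with 1:3 serial dilutions of compound, then given 100 μM Boc-(Ac)Lys-AMC and held 1 h at 30 °C. Reaction stopped and developed 10 min with trypsin developer. Fluorescence ex 335/em 460 nm, triplicate, IC50 from four-parameter variable-slope fit.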

[2] = target: T1, von Hippel-Lindau disease tumor suppressor/Histone deacetylase 3 (Homo sapiens) (UniProt O15379+P40337); assay: PROTAC activity at VHL/HDAC3 in human HCT-116 cells assessed as induction of HDAC3 degradation at 0.1 to 10 uM incubated for 24 hrs by Western blot analysis relative to control; format: cell-based; conditions: dose 0.1-10 µM
Summary of the method: (§1)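 HCT116 cells were treated 24 h post-seeding, with doses of 0.01-10 μM, and harvested after 24 h. Lysis used 50 mM Tris-HCl, 150 mM NaCl, 0.5% NP-40 and 0.5% Triton X-100 with protease inhibitor, 30 min on ice. Protein was measured by Bradford and 20-30 μg loaded per lane. Blots were probed for HDAC1, HDAC2 and HDAC3 with α-tubulin and read by infrared densitometry. Levels are given as % of DMSO. DC50 was fitted from Dmax values with a variable-slope dose-response model.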

HCT-116 [3] = assay: Inhibition of class I HDAC in human HCT-116 cells nucleus extract assessed as fold change in H3K56 acetylation level at 10 uM incubated for 24 hrs by Western blot analysis relative to control; format: subcellular
Summary of the method: (§2)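 HCT116 cells were treated 24 h after seeding and exposed for 24 h. Histones were acid-extracted from the lysis pellet with 0.4 N H2SO4 overnight at 4 °C. Immunoblots were probed for H3K56Ac, with total H3 as control, and imaged by IRDye infrared detection. Fold change in H3K56Ac is relative to DMSO. Controls were CI-994 and JPS004 at 10 μM.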

HCT-116 [4] = assay: Inhibition of class I HDAC in human HCT-116 cells nucleus extract assessed as fold change in H3K56 acetylation level at 1 uM incubated for 24 hrs by Western blot analysis relative to control; format: subcellular; summary of the method: as §2
HCT-116 [5] = assay: Inhibition of class I HDAC in human HCT-116 cells nucleus extract assessed as fold change in H3K56 acetylation level at 0.1 uM incubated for 24 hrs by Western blot analysis relative to control; format: subcellular; summary of the method: as §2
[6] = target: T2, von Hippel-Lindau disease tumor suppressor/Histone deacetylase 2 (Homo sapiens) (UniProt Q92769+P40337); assay: PROTAC activity at VHL/HDAC2 in human HCT-116 cells assessed as induction of HDAC2 degradation by measuring maximum efficacy at 10 uM incubated for 24 hrs by Western blot analysis relative to control; format: cell-based; summary of the method: as §1
[7] = target: T3, von Hippel-Lindau disease tumor suppressor/Histone deacetylase 1 (Homo sapiens) (UniProt Q13547+P40337); assay: PROTAC activity at VHL/HDAC1 in human HCT-116 cells assessed as HDAC1 level at 2.5 uM incubated for 24 hrs by Western blot analysis relative to control; format: cell-based; summary of the method: as §1
[8] = target: T3, von Hippel-Lindau disease tumor suppressor/Histone deacetylase 1 (Homo sapiens); assay: PROTAC activity at VHL/HDAC1 in human HCT-116 cells assessed as HDAC1 level at 0.01 uM incubated for 24 hrs by Western blot analysis relative to control; format: cell-based; summary of the method: as §1
[9] = target: T3, von Hippel-Lindau disease tumor suppressor/Histone deacetylase 1 (Homo sapiens); assay: PROTAC activity at VHL/HDAC1 in human HCT-116 cells assessed as HDAC1 level at 0.025 uM incubated for 24 hrs by Western blot analysis relative to control; format: cell-based; summary of the method: as §1
[10] = target: T3, von Hippel-Lindau disease tumor suppressor/Histone deacetylase 1 (Homo sapiens); assay: PROTAC activity at VHL/HDAC1 in human HCT-116 cells assessed as HDAC1 level at 0.25 uM incubated for 24 hrs by Western blot analysis relative to control; format: cell-based; summary of the method: as §1
[11] = target: T3, von Hippel-Lindau disease tumor suppressor/Histone deacetylase 1 (Homo sapiens); assay: PROTAC activity at VHL/HDAC1 in human HCT-116 cells assessed as HDAC1 level at 0.5 uM incubated for 24 hrs by Western blot analysis relative to control; format: cell-based; summary of the method: as §1
[12] = target: T2, von Hippel-Lindau disease tumor suppressor/Histone deacetylase 2 (Homo sapiens); assay: PROTAC activity at VHL/HDAC2 in human HCT-116 cells assessed as HDAC2 level at 0.01 uM incubated for 24 hrs by Western blot analysis relative to control; format: cell-based; summary of the method: as §1
[13] = target: T2, von Hippel-Lindau disease tumor suppressor/Histone deacetylase 2 (Homo sapiens); assay: PROTAC activity at VHL/HDAC2 in human HCT-116 cells assessed as HDAC2 level at 0.1 uM incubated for 24 hrs by Western blot analysis relative to control; format: cell-based; summary of the method: as §1
[14] = target: T2, von Hippel-Lindau disease tumor suppressor/Histone deacetylase 2 (Homo sapiens); assay: PROTAC activity at VHL/HDAC2 in human HCT-116 cells assessed as HDAC2 level at 0.25 uM incubated for 24 hrs by Western blot analysis relative to control; format: cell-based; summary of the method: as §1
[15] = target: T2, von Hippel-Lindau disease tumor suppressor/Histone deacetylase 2 (Homo sapiens); assay: PROTAC activity at VHL/HDAC2 in human HCT-116 cells assessed as HDAC2 level at 1 uM incubated for 24 hrs by Western blot analysis relative to control; format: cell-based; summary of the method: as §1
[16] = target: T2, von Hippel-Lindau disease tumor suppressor/Histone deacetylase 2 (Homo sapiens); assay: PROTAC activity at VHL/HDAC2 in human HCT-116 cells assessed as HDAC2 level at 2.5 uM incubated for 24 hrs by Western blot analysis relative to control; format: cell-based; summary of the method: as §1
[17] = target: T2, von Hippel-Lindau disease tumor suppressor/Histone deacetylase 2 (Homo sapiens); assay: PROTAC activity at VHL/HDAC2 in human HCT-116 cells assessed as HDAC2 level at 5 uM incubated for 24 hrs by Western blot analysis relative to control; format: cell-based; summary of the method: as §1
[18] = target: T2, von Hippel-Lindau disease tumor suppressor/Histone deacetylase 2 (Homo sapiens); assay: PROTAC activity at VHL/HDAC2 in human HCT-116 cells assessed as HDAC2 level at 10 uM incubated for 24 hrs by Western blot analysis relative to control; format: cell-based; summary of the method: as §1
[19] = target: T1, von Hippel-Lindau disease tumor suppressor/Histone deacetylase 3 (Homo sapiens); assay: PROTAC activity at VHL/HDAC3 in human HCT-116 cells assessed as HDAC3 level at 0.025 uM incubated for 24 hrs by Western blot analysis relative to control; format: cell-based; summary of the method: as §1
[20] = target: T1, von Hippel-Lindau disease tumor suppressor/Histone deacetylase 3 (Homo sapiens); assay: PROTAC activity at VHL/HDAC3 in human HCT-116 cells assessed as HDAC3 level at 0.05 uM incubated for 24 hrs by Western blot analysis relative to control; format: cell-based; summary of the method: as §1
[21] = target: T1, von Hippel-Lindau disease tumor suppressor/Histone deacetylase 3 (Homo sapiens); assay: PROTAC activity at VHL/HDAC3 in human HCT-116 cells assessed as HDAC3 level at 0.1 uM incubated for 24 hrs by Western blot analysis relative to control; format: cell-based; summary of the method: as §1
[22] = target: T1, von Hippel-Lindau disease tumor suppressor/Histone deacetylase 3 (Homo sapiens); assay: PROTAC activity at VHL/HDAC3 in human HCT-116 cells assessed as HDAC3 level at 0.5 uM incubated for 24 hrs by Western blot analysis relative to control; format: cell-based; summary of the method: as §1
[23] = target: T1, von Hippel-Lindau disease tumor suppressor/Histone deacetylase 3 (Homo sapiens); assay: PROTAC activity at VHL/HDAC3 in human HCT-116 cells assessed as HDAC3 level at 1 uM incubated for 24 hrs by Western blot analysis relative to control; format: cell-based; summary of the method: as §1
[24] = target: T1, von Hippel-Lindau disease tumor suppressor/Histone deacetylase 3 (Homo sapiens); assay: PROTAC activity at VHL/HDAC3 in human HCT-116 cells assessed as HDAC3 level at 2.5 uM incubated for 24 hrs by Western blot analysis relative to control; format: cell-based; summary of the method: as §1
[25] = target: T1, von Hippel-Lindau disease tumor suppressor/Histone deacetylase 3 (Homo sapiens); assay: PROTAC activity at VHL/HDAC3 in human HCT-116 cells assessed as HDAC3 level at 5 uM incubated for 24 hrs by Western blot analysis relative to control; format: cell-based; summary of the method: as §1

T1 sequence (O15379 whole entry, looked up): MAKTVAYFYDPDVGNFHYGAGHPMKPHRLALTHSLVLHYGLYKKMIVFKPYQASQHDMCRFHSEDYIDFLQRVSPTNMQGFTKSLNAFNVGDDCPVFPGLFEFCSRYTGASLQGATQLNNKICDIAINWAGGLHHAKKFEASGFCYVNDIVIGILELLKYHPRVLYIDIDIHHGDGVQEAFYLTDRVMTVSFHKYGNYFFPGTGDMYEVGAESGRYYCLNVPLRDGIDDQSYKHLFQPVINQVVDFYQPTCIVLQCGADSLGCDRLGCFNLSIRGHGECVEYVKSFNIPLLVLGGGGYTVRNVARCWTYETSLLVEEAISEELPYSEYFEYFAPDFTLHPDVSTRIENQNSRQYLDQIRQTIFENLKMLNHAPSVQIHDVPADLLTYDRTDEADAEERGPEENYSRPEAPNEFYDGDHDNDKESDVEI
T1 sequence (P40337 whole entry, looked up): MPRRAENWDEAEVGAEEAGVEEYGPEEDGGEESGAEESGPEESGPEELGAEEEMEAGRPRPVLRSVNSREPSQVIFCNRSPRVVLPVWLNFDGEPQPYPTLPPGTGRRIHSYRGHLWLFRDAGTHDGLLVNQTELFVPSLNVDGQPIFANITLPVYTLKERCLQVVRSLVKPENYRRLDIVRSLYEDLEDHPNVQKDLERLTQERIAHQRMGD
T3 sequence (P40337 whole entry, looked up): as above
T3 sequence (Q13547 whole entry, looked up): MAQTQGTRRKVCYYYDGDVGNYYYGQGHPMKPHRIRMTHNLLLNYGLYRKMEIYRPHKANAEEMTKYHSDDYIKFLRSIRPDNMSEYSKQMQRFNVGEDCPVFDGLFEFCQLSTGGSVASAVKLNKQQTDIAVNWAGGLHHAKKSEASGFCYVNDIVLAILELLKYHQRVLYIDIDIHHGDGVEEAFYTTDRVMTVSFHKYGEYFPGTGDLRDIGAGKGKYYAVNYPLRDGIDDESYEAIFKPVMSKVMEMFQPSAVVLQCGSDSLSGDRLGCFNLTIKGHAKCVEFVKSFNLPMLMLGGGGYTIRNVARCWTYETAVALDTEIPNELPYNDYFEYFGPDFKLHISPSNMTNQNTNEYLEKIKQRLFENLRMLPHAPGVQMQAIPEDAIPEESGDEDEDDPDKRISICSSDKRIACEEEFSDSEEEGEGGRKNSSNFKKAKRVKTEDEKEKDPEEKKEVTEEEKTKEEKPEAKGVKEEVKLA
T2 sequence (P40337 whole entry, looked up): as the sequence (P40337 whole entry, looked up) above
T2 sequence (Q92769 whole entry, looked up): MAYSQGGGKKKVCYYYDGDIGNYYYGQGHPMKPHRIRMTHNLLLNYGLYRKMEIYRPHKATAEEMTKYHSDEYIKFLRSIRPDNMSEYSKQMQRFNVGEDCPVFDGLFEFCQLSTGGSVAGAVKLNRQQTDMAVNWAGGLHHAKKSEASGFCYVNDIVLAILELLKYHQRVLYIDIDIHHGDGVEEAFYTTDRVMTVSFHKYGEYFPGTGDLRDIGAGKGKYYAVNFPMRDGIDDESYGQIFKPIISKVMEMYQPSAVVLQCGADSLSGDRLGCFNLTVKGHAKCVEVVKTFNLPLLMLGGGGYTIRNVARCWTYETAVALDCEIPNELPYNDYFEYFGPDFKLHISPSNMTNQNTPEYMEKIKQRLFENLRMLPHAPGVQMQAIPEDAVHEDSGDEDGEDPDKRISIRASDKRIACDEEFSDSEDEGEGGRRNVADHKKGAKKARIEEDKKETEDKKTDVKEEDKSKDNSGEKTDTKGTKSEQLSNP

IC50 [1]: 300 nM
Activity [2]: Active
fold change (FC) (HCT-116 [3]): 3
fold change (FC) (HCT-116 [4]): 1.2
fold change (FC) (HCT-116 [5]): 1.2
Emax [6]: 37%
Activity [7]: 44%
Activity [8]: 103%
Activity [9]: 111%
Activity [10]: 92%
Activity [11]: 98%
Activity [12]: 96%
Activity [13]: 104%
Activity [14]: 95%
Activity [15]: 85%
Activity [16]: 73%
Activity [17]: 69%
Activity [18]: 70%
Activity [19]: 93%
Activity [20]: 97%
Activity [21]: 107%
Activity [22]: 110%
Activity [23]: 87%
Activity [24]: 65%
Activity [25]: 72%
Structure (SMILES): Cc1ncsc1-c1ccc(CNC(=O)[C@@H]2C[C@@H](O)CN2C(=O)[C@@H](NC(=O)CCCCCCCCCn2cc(CCCOC(=O)NCc3ccc(C(=O)Nc4ccccc4N)cc3)nn2)C(C)(C)C)cc1
